Calls of active or inactive are those of the source. The calls are words filed in the database; no cut-off is given here.
Columns and labels:
[1] = biological target: T1, Urease subunit alpha/Urease subunit beta (Helicobacter pylori (strain ATCC 700392 / 26695) (Campylobacterpylori)) (UniProt P69996+P14916); assay: Potency index, ratio of AHA IC50 to compound IC50 for Helicobacter pylori ATCC 43504 urease assessed as reduction in ammonia production preincubated for 1.5 hrs under cell free condition by indophenol method; type: protein-complex assay; details: Helicobacter pylori NCTC 11637 = CCUG 17874 = ATCC 43504
[2] = biological target: T2, Urease subunit alpha/Urease subunit beta (Helicobacter pylori (strain ATCC 700392 / 26695) (Campylobacterpylori), UniProt P69996); assay: Inhibition of Helicobacter pylori ATCC 43504 urease assessed as reduction in ammonia production preincubated for 1.5 hrs under cell free condition by indophenol method; type: protein-complex assay, Helicobacter pylori NCTC 11637 = CCUG 17874 = ATCC 43504
Method in brief: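 Crude urease from sonicated ATCC 43504 cells (grown microaerobically in Brucella broth with 10% sheep blood), desalted on Sephadex G-25 and stored in 50% glycerol at 4 °C. Enzyme (10U) pre-incubated with test compound 1.5 h at room temperature. Ammonia production read by Weatherburn indophenol method.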

[3] = biological target: T1, Urease subunit alpha/Urease subunit beta (Helicobacter pylori (strain ATCC 700392 / 26695) (Campylobacterpylori)); assay: Ratio of IC50 for Helicobacter pylori ATCC 43504 urease under cell free condition to IC50 for urease in intact Helicobacter pylori ATCC 43504; type: protein-complex assay; details: Helicobacter pylori NCTC 11637 = CCUG 17874 = ATCC 43504
Method in brief: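 Cell-free arm: desalted crude H. pylori urease lysate (10 U) was preincubated with compound for 1.5 h at room temperature. Intact-cell arm: the same set-up with H. pylori cell suspension (4.0 × 10^7 CFU/mL) in place of the enzyme. Ammonia was measured by the indophenol method in both arms.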

[4] = tested on: Helicobacter pylori; assay: Antibacterial activity against Helicobacter pylori ATCC 43504 infected in Kunming mouse assessed as bacterial eradication at 32 mg/kg, po bid treated for 14 days relative to control; type: functional, NCTC 11637 = CCUG 17874 = ATCC 43504
Method in brief: (§1)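 Mice (18–22 g) fasted 4 h, then given 0.2 mol/L NaHCO3 intragastrically. Fifteen min later they were inoculated intragastrically with H. pylori (1 × 10^9 cfu/mL), once daily for a week. Three weeks later mice were randomized (n=13/group). Compound in 0.5% CMC-Na was given intragastrically at 8:00 and 18:00 daily for 14 days. Eradication was compared with an untreated infected model group.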

[5] = tested on: Helicobacter pylori; assay: Antibacterial activity against Helicobacter pylori ATCC 43504 infected in Kunming mouse assessed as reduction in gastric mucosa injury in mouse stomach at 32 mg/kg, po bid treated for 14 days by hematoxylin and eosin staining based assay; type: functional, organism-based; details: NCTC 11637 = CCUG 17874 = ATCC 43504
Method in brief: (§2)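 KM mice (18–22 g) were pretreated with NaHCO3 and infected intragastrically with H. pylori (1 × 10^9 cfu/mL) daily for one week. After three weeks, groups (n=13) received compound in 0.5% CMC-Na intragastrically b.i.d. for 14 days. Part of each stomach was fixed in 4% paraformaldehyde, paraffin-embedded and cut at 3.0 µm to assess gastric mucosal lesions against an untreated infected model.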

[6] = biological target: T2, Urease subunit alpha/Urease subunit beta; assay: Inhibition of urease in Helicobacter pylori ATCC 43504 assessed as reduction in ammonia production preincubated for 1.5 hrs by indophenol method; type: protein-complex assay, Helicobacter pylori NCTC 11637 = CCUG 17874 = ATCC 43504
Method in brief: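 Crude urease was prepared from H. pylori harvested from broth, PBS-washed, frozen at -80 °C, sonicated with protease inhibitors, centrifuged, desalted on Sephadex G-25 and stored in 50% glycerol at 4 °C. Enzyme (10 U) was preincubated with test compound for 1.5 h at room temperature. Ammonia production was read by the Weatherburn indophenol method.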

[7] = biological target: T2, Urease subunit alpha/Urease subunit beta; assay: Mixed type non-competitive inhibition of urease in Helicobacter pylori ATCC 43504 assessed as enzyme-substrate-inhibitor complex constant preincubated for 1.5 hrs by indophenol method; type: protein-complex assay, Helicobacter pylori NCTC 11637 = CCUG 17874 = ATCC 43504
Method in brief: (§3)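 Crude H. pylori ATCC 43504 urease with compound pre-incubated 1.5 h at room temperature, then ammonia production velocity measured by indophenol method across a urea concentration gradient at each fixed inhibitor concentration. V–[S] data fitted nonlinearly to assign inhibition type. Fitting constants plotted linearly against [I]; Ki and K'i taken from X-axis intercepts. Triplicate.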

[8] = biological target: T2, Urease subunit alpha/Urease subunit beta; assay: Mixed type non-competitive inhibition of urease in Helicobacter pylori ATCC 43504 assessed as reduction in ammonia production preincubated for 1.5 hrs by indophenol method; type: protein-complex assay, Helicobacter pylori NCTC 11637 = CCUG 17874 = ATCC 43504; method in brief: as §3
[9] = tested on: Helicobacter pylori; assay: Antibacterial activity against Helicobacter pylori ATCC 43504 infected in Kunming mouse assessed as bacterial eradication at 64 mg/kg, po bid treated for 14 days relative to control; type: functional, NCTC 11637 = CCUG 17874 = ATCC 43504; method in brief: as §1
[10] = Acute toxicity in po dosed Kunming mouse assessed as induction of mortality administered as single dose and measured after 14 days; type: organism-based; details: in vivo
Method in brief: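 Male and female adult KM mice, 18–22 g, n=10 per group. Single intragastric dose of 500, 1000, 2000, 3000 or 5000 mg/kg in 0.5% CMC-Na, 200 μL per mouse; controls received vehicle alone. Mortality recorded over 14 days. LD50 estimated by probit analysis.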

[11] = tested on: Helicobacter pylori; assay: Antibacterial activity against Helicobacter pylori ATCC 43504 infected in Kunming mouse assessed as reduction in gastric mucosa injury in mouse stomach at 16 mg/kg, po bid treated for 14 days by hematoxylin and eosin staining based assay; type: functional, organism-based; details: NCTC 11637 = CCUG 17874 = ATCC 43504; method in brief: as §2
[12] = tested on: Helicobacter pylori; assay: Antibacterial activity against Helicobacter pylori ATCC 43504 infected in Kunming mouse assessed as bacterial eradication at 16 mg/kg, po bid treated for 14 days relative to control; type: functional, NCTC 11637 = CCUG 17874 = ATCC 43504; method in brief: as §1
[13] = tested on: Helicobacter pylori; assay: Antibacterial activity against Helicobacter pylori ATCC 43504 infected in Kunming mouse assessed as bacterial eradication at 128 mg/kg, po bid treated for 14 days relative to control; type: functional, NCTC 11637 = CCUG 17874 = ATCC 43504; method in brief: as §1

T2 sequence (P69996 whole entry): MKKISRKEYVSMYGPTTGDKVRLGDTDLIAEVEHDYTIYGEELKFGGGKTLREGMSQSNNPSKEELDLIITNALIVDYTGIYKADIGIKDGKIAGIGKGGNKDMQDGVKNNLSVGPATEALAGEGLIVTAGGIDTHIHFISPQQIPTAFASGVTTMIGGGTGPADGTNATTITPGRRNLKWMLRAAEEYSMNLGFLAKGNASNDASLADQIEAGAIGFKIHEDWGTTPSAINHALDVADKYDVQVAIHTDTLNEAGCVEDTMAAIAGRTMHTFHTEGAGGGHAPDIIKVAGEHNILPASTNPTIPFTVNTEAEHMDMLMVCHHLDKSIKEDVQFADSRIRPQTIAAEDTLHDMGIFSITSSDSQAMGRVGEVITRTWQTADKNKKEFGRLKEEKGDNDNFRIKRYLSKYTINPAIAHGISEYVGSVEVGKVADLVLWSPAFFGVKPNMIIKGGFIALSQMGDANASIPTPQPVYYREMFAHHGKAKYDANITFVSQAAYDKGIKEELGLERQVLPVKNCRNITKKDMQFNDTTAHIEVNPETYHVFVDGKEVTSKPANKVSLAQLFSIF
T2 sequence (P14916 whole entry, further chain): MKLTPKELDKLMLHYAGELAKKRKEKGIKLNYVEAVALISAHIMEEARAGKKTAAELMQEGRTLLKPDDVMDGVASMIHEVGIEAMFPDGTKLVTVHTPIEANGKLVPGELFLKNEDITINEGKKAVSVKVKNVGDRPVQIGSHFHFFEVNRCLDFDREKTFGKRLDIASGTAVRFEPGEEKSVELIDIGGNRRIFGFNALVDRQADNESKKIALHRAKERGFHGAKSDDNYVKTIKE
T1 sequence (P14916 whole entry, looked up): as the sequence (P14916 whole entry, further chain) above
T1 sequence (P69996 whole entry, looked up): as the sequence (P69996 whole entry) above

Row | SMILES | IC50 [2] [µM] | Ratio IC50 [3] | other results
1 | O=C(CNc1ccccc1Br)NO | 12.3 | 46 to 110 | Ratio IC50 [1]: 2 to 24
2 | CC(=O)NO [ACETOHYDROXAMIC ACID] |  | 46 to 110 | Activity [4]: 44.4%; Activity [5]: Active; IC50 [6]: 172 µM
3 | O=C(CNc1ccc(Cl)cc1Cl)NO | 66.1 | 46 to 110 | 
4 | COc1ccc(NCC(=O)NO)cc1 | 69.8 | 46 to 110 | 
5 | O=C(CNc1ccccc1)NO | 4.67 | 46 to 110 | 
6 | O=C(CNc1cc(Cl)cc(Cl)c1)NO | 0.13 | 46 to 110 | IC50 [6]: 16.9 µM; Ki [7]: 0.315 µM; Ki [8]: 1.66 µM
7 | O=C(CCNc1cccc(Cl)c1Cl)NO | 3.83 | 46 to 110 | 
8 | COc1ccccc1NCC(=O)NO | 152 | 46 to 110 | 
9 | O=C(CCNc1c(Cl)cccc1Cl)NO | 25 | 46 to 110 | 
10 | O=C(CNc1cccc(Cl)c1Cl)NO | 14.8 | 46 to 110 | 
11 | O=C(CNc1ccccc1Cl)NO | 58.9 | 46 to 110 | 
12 | O=C(CCNc1cccc([N+](=O)[O-])c1)NO | 5.1 | 46 to 110 | 
13 | O=C(CCNc1cc(F)cc(F)c1)NO | 1.52 | 46 to 110 | 
14 | O=C(CNc1ccc(Cl)cc1)NO | 2.47 | 46 to 110 | 
15 | Cc1cc(C)cc(NCCC(=O)NO)c1 | 2.93 | 46 to 110 | 
16 | O=C(CCNc1ccc(F)cc1)NO | 0.18 | 46 to 110 | IC50 [6]: 17.9 µM
17 | COc1cc(NCC(=O)NO)cc(OC)c1 | 2.28 | 46 to 110 | 
18 | O=C(CCNc1ccc(Cl)cc1Cl)NO | 0.018 | 46 to 110 | Activity [9]: 100%; Activity [4]: 100%; Activity [5]: Active; IC50 [6]: 0.14 µM; Ratio IC50 [1]: > 1500; Ki [7]: 0.0602 µM; LD50 at 336 h [10]: 3130 mg/kg; Activity [11]: Active; Ki [8]: 0.442 µM; Activity [12]: 92.3%
19 | O=C(CCNc1ccccc1Cl)NO | 0.055 | 46 to 110 | Activity [9]: 92.3%; Activity [4]: 84.6%; Activity [5]: Active; IC50 [6]: 5.91 µM; LD50 at 336 h [10]: 3350 mg/kg; Activity [13]: 100%
20 | O=C(CCNc1cc(Cl)cc(Cl)c1)NO | 0.043 | 46 to 110 | Activity [9]: 100%; Activity [4]: 92.3%; Activity [5]: Active; IC50 [6]: 3.9 µM; Ki [7]: 0.153 µM; LD50 at 336 h [10]: 2980 mg/kg; Ki [8]: 1.57 µM; Activity [13]: 100%
21 | O=C(CCN1CCCc2ccccc21)NO | 21.1 | 46 to 110 | 

Row | SMILES | IC50 [2] [µM] | Ratio IC50 [3] | other results
22 | O=C(CCNc1ccccc1[N+](=O)[O-])NO | 10.5 | 46 to 110 | 
23 | O=C(CNc1ccc(F)cc1)NO | 7.41 | 46 to 110 | 
24 | O=C(CCNc1cc(Cl)ccc1Cl)NO | 0.45 | 46 to 110 | IC50 [6]: 29.5 µM
25 | O=C(CNc1cccc([N+](=O)[O-])c1)NO | 8.21 | 46 to 110 | 
26 | Cc1cc(C)cc(NCC(=O)NO)c1 | 2.12 | 46 to 110 | 
27 | O=C(CNc1cc(Cl)ccc1Cl)NO | 1.64 | 46 to 110 | 
28 | O=C(CNc1ccc(Br)cc1)NO | 2.01 | 46 to 110 | Ratio IC50 [1]: 2 to 24
29 | O=C(CNc1c(Cl)cccc1Cl)NO | 191 | 46 to 110 | 
30 | O=C(CNc1cccc(Br)c1)NO | 0.86 | 46 to 110 | IC50 [6]: 48.1 µM; Ratio IC50 [1]: 2 to 24
31 | O=C(CN1CCCc2ccccc21)NO | 71.1 | 46 to 110 | 
32 | O=C(CNc1cc(F)cc(F)c1)NO | 5.11 | 46 to 110 | 
33 | O=C(CNc1cccc(Cl)c1)NO | 1.15 | 46 to 110 | 
34 | O=C(CCNc1ccccc1Br)NO | 0.13 | 46 to 110 | IC50 [6]: 14.5 µM
35 | O=C(CCNc1ccc([N+](=O)[O-])cc1)NO | 1.23 | 46 to 110 | 
36 | COc1cccc(NCC(=O)NO)c1 | 21.8 | 46 to 110 | 
37 | Cc1ccc(NCC(=O)NO)cc1 | 3.91 | 46 to 110 | 
38 | O=C(CCNc1ccccc1)NO | 1.22 | 46 to 110 | 
39 | O=C(CCNc1ccc(Cl)c(Cl)c1)NO | 0.71 | 46 to 110 | IC50 [6]: 38.9 µM
40 | O=C(CNc1ccc(Cl)c(Cl)c1)NO | 0.76 | 46 to 110 | IC50 [6]: 41.6 µM
41 | COc1ccccc1NCCC(=O)NO | 1.64 | 46 to 110 | 

Source: ChEMBL document CHEMBL4152330, “Arylamino containing hydroxamic acids as potent urease inhibitors for the treatment of Helicobacter pylori infection” (Eur J Med Chem, 2018)
